Screening data deposited in PubChem BioAssay by several laboratories.
Hsp70 act: transcriptional activators of Hsp70; HeLa Hsp70 promoter luciferase reporter, luminescence; scaled: vehicle 0, proteasome-inhibitor control 100%; activation, % at 10 µM; 200,000 tested, 0.04% active; AID 1203;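 active means activation above the mean across all tested compounds plus 3 SD, cutoff set per campaign, cut at about 5.5% in these data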;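 further: 100% = MG132 at 30 µM as the positive control and 0% = DMSO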
PGE2 EP2 inh: EP2 receptor (human) inhibition; P43116; C6 glioma cells expressing human EP2, cAMP TR-FRET; cells stimulated with saturating PGE2; inhibition, % at 25 µM; 260,000 tested, 0.52% active; AID 1422;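 active means percent inhibition above 40 after rounding to a whole number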;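 further: rat C6 glioma host cells with rolipram phosphodiesterase inhibitor present; the protocol text gives 20 µM as final concentration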
Target sequence (P43116 whole entry, looked up): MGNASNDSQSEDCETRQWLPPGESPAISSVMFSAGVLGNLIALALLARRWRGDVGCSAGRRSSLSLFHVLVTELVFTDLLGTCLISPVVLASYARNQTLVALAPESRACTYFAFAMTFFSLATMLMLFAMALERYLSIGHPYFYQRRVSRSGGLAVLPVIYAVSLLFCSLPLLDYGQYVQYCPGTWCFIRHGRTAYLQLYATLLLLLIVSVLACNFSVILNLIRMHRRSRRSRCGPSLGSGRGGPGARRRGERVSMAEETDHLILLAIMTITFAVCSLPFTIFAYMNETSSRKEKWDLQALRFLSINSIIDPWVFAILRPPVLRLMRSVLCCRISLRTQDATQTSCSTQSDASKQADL
Dynein transport: blocks dynein driven cargo transport along microtubules; 3617.4 mouse cells, GR-EGFP nuclear translocation imaging; test concentration mostly 20 µM; stimulated with dexamethasone, 1 µM; hits give low values; z-score, hits read low; 220,000 tested, 0.47% active;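 active means plate z-score of nuclear minus cytoplasmic receptor signal below a set negative limit, without overly bright fluorescence or cell loss, cut at about -3.5 in these data, passing the limit was not always enough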;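 further: z-score of nuclear minus cytoplasmic ring GR-EGFP intensity difference per well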
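medium = tetracycline-free induction medium containing charcoal-stripped FBS | probe or stimulus = dexamethasone, 1.0 µM final | timing = 48 h induction, then 1 h compound, then 30 min agonist, 37 °C | detection = automated 10x imaging of fixed Hoechst-stained cells | read-out basis = nuclear versus cytoplasmic GR-EGFP signal, averaged per well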
EP2 modulator: modulates human prostaglandin E2 receptor EP2 signaling. EP2-expressing cells, cAMP HTRF FRET, PGE2 co-stimulation. 260,000 tested, 0.83% active. induction, % at 25 µM;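 active means compounds whose cAMP rise, as percent of the full-agonist control response, exceeds 60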;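 further: rat C6 glioma line stably carrying human EP2 under a CMV promoter; the protocol text gives 20 µM as final concentration; 100% = response of wells given 1 µM PGE2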
Dynein confirm: dynein cargo transport inhibition, confirmation. 3617.4 GR-EGFP nuclear translocation imaging, dexamethasone-induced. calls only at 20 µM. 1,000 tested, 69% active. AID 463116. shares compounds with Dynein transport;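 active means inhibition of receptor movement into the nucleus at or above a set limit in both runs, with normal cell brightness and cell count; inconclusive means limit reached in only one run, brightness and count normal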;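 further: dexamethasone at 1 µM final in well for 30 min; nuclear minus cytoplasmic GR-EGFP mean intensity difference in channel 2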
Numbers without * were called inactive; i = inactive; ? = inconclusive; . = not tested or not shown; + = active, no number. In the library only some 1.7% were active in any assay of this set; here they are far more common.

SMILES	Hsp70 act	PGE2 EP2 inh	Dynein transport	EP2 modulator	Dynein confirm
Cc1occc1-c1nnc(SCC(=O)N2CCCCC2)n1Cc1ccccc1	.	5	.	-24	.
O=S1(=O)CC=C(CSC(=S)NC2CCS(=O)(=O)C2)C1 (configuration not stated)	0	5	-4.8*	0	+
COc1ccccc1C(C[N+](=O)[O-])c1c(N)n(C)c(=O)n(C)c1=O (configuration not stated)	.	7	-3.5*	0	?
CCOc1cc(/C=C2\C(=O)N(CCc3ccc(OC)c(OC)c3)C(C)=C2C(=O)OC)ccc1O	0	1	-4*	27	i
Clc1ccc(N=c2ssnc2Cl)nc1	0	9	-3.5*	-76	i
C=CS(=O)(=O)c1sc(Cl)c(N2CCOCC2)c1[N+](=O)[O-]	0	14	-4.3*	-49	+
Cc1cnc(NC(=O)CN2CCC3(CC2)NC(=O)c2ccccc2N3)s1	.	12	.	-18	.
COc1cccc(CN2CCN(C(=O)C(OC)c3ccccc3)[C@@H](C)C2)c1 (some centres not stated)	.	.	.	-25	.
O=C(Nc1ccc(OCC(F)(F)C(F)F)c(C(F)(F)F)c1)c1ccccc1O	0	15	0.57	-19	.
ClC1=C(Cl)C(Cl)=C(Cl)C1=C/C=C/c1ccccc1	.	15	-4.1*	8	i
O=C(/C=C/c1ccccc1Cl)c1cccnc1	0	35	-4.2*	-12	+
COC(CN(C(=O)CCl)C(C(=O)NC1CCCC(C)C1C)c1ccc(C)cc1)OC (configuration not stated)	0	4	-4.3*	7	+
COc1ccc2c(c1)c1ncnc(N3CCN(Cc4ccc5c(c4)OCO5)CC3)c1n2C	0	10	0.1	-9	.
CCn1nc(C)cc1C(=O)Sc1ccc(Cl)cc1Cl	.	8	-2	29	.
N[C@@H](C(=O)O)[C@@H](O)[C@H](O)[C@H](O)CO	.	9	.	23	.
Cc1nnc2c3ccccc3c(-c3ccc(O)cc3)nn12	0	.	-0.39	4	.
O=C(NC1CCCC1)C(c1ccc(Cl)cc1)N(Cc1ccc(F)cc1)C(=O)CCl (configuration not stated)	0	9	-5.3*	27	+
CC1CCCC(C)N1C(=O)c1cc(-c2ccccc2Cl)on1 (configuration not stated)	.	8	.	-46	.
CC1C/C(=C/c2ccco2)C(=O)/C(=C/c2ccco2)C1 (configuration not stated)	0	10	-3.7	50	+
CCOC(=S)SCC(=O)Nc1ncc(C)s1	.	10	-4.1*	-26	i
O=C1C=CC(=O)N1c1cccc(-c2ccccc2)c1	.	114*	-3.8*	-61	i
COc1cccc(NC(=O)N(Cc2ccccc2)Cc2nc3sc4c(c3c(=O)[nH]2)CCCC4)c1	.	4	.	-15	.
CCC(=O)Nc1ccc(/C=C(\C(C)=O)C(=O)c2ccccc2)cc1	.	12	-4.1*	-5	+
CCOc1nc(C#N)nc(N2CCCCC2)n1	0	.	-3.5*	26	+
CC(=O)OCCN(C)c1cc(SC(C)C)c2nonc2c1[N+](=O)[O-]	0	5	-4.7*	-33	+
SMILES	Hsp70 act	PGE2 EP2 inh	Dynein transport	EP2 modulator	Dynein confirm
CCOc1ccc(NC(=O)CSCc2nc3sc4c(c3c(=O)[nH]2)CCCC4)cc1	.	6	.	-49	.
CC1CCCN(CC(O)c2ccc3c(c2)CCCN3C(=O)c2ccccc2F)C1 (configuration not stated)	.	5	.	-51	.
Nc1c(C(=O)C2CC2)sc2nc(-c3ccccc3)cc(C(F)(F)F)c12	0	10	-6.1	48	i
Cc1nc2c(ccc3nc(NC(=O)c4ccc(S(=O)(=O)N(C)C)cc4)sc32)s1	0	15	-4.1*	-17	i
CCOC(=O)C(C(=O)OCC)C(C(=O)OCC)N1CCOCC1 (configuration not stated)	0	5	-4.6*	-12	+
COc1cccc(OC)c1CN(Cc1ccncc1)C1CC(C)(C)NC(C)(C)C1	.	10	.	-57	.
CC(=O)/C(=C/c1ccccc1)C(=O)Nc1ccccc1C	0	7	-6.7*	-67	+
Cc1ccccc1-c1noc(C23CC4CC(CC(C4)C2)C3)n1	0	3	2.1	22	.
Cc1cc(/C=C2\Sc3ccccc3N2C)cc(C)[n+]1CC1CCCO1 (configuration not stated)	0	17	-5.6	-32	i
Cc1[nH]n2c(=O)c3c(nc2c1-c1ccc(Cl)cc1)CCC3	0	-2	-0.35	-64	.
COc1ccc(OC)c(S(=O)(=O)Nc2ccc(O)c3ccccc23)c1	0	42*	-4.2*	-27	i
COc1ccccc1NC(=O)N(Cc1ccccc1)C1=NCC(C)S1 (configuration not stated)	0	0	-0.47	60	.
CN(C)c1nc(C=C(C#N)C#N)c(Cl)n1-c1ccc(F)cc1	0	5	-6.6*	20	+
CCOc1cccc(CNc2ccc(O)cc2)c1OCc1ccc(Cl)cc1Cl	0	.	2.6	14	.
COc1c(Cl)cc(C(=O)Nc2sc3c(c2C(N)=O)CCCC3)cc1Cl	.	16	.	-23	.
COc1ccc(-c2cc(-c3ccc(C)cc3)nc(N)c2C#N)cc1OC	.	11	.	-133	.
COc1cc(NC(=S)NC(=O)c2ccc(C(C)(C)C)cc2)ccc1NC(=O)c1cccs1	0	7	0.2	43	.
N#CC1=C(N)N(c2ccccc2)C(c2cccc([N+](=O)[O-])c2)C1(C#N)C#N (configuration not stated)	0	25	-3.7*	-14	+
O=C(CSc1nc2c(c(C(F)(F)F)n1)CCc1ccccc1-2)NC1CCCCC1	.	9	.	-117	.
COc1ccc(NC(=O)/C(Cl)=C(/Cl)S(=O)(=O)Cc2ccccc2)cn1	1	23	-5.6*	-10	+
COC(=O)C1C=CCN1C(=O)C1ON=C(c2ccc(F)cc2)C1C (configuration not stated)	.	6	.	-5	.
C=C1C(=O)[C@@]23[C@H](O)C[C@@H]4C(C)(C)CC[C@H](O)[C@@]4(C)[C@@H]2CC[C@@H]1[C@H]3O	0	6	-5.5*	-31	+
O=C(C1CCCC1)N1CCC(n2nc(-c3cccs3)ccc2=O)CC1	.	.	.	25	.
CCCn1c(=O)c2c(nc(N3CCN(N=O)CC3)n2CCC)n(C)c1=O	.	10	.	-14	.
CCCOc1ccc(C(=O)CCN2CCN(C(=O)OCC)CC2)cc1	0	3	-4.1*	5	i
SMILES	Hsp70 act	PGE2 EP2 inh	Dynein transport	EP2 modulator	Dynein confirm
Cc1cc(C)cc(Cn2ncc(Cl)c(Cl)c2=O)c1	0	11	-6.1*	5	+
O=c1c(Cl)c(Cl)cnn1Cc1ccccc1Cl	1	21	-3.9*	2	+
O=S(=O)(c1cnc(Cl)c(Br)c1)N1CCc2ccccc21	.	9	-4.7*	6	+
CC(C)N=c1scc(-c2cccs2)n1/N=C/c1ccc(O)c(O)c1O	0	12	-4.2*	-63	+
Cc1ccc(S(=O)(=O)Nc2ccc(O)c(Sc3ncn[nH]3)c2)cc1	0	9	-0.039	-54	.
O=C(/C=C/NNC(=O)c1ccc(Cl)cc1)c1ccccc1	0	9	-6.2*	-25	+
